Publication PMC4803553 (Endocrinology and Metabolism, 2016)
Where two headings read alike, the source gives them in different places.

Assays:
[1] = tested on: hemoglobin A1c (HbA1c); type: in vivo, human; conditions: mean±SD; for After treatment HbA1c: after 3 months of treatment, kidney transplant patients with diabetes; for Difference of HbA1c (ΔHbA1c): change from baseline to 3 months of treatment
In short: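 Renal allograft recipients with diabetes, all on cyclosporine-based triple maintenance therapy, started a DPP-4 inhibitor after transplant, at full or renally adjusted reduced dose (50 mg once daily). HbA1c was measured by immunoturbidimetry on an automated analyser and reported as NGSP %. Values at baseline and after 3 months of treatment were compared by paired t test; mean±SD.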

[2] = Renal function; type: in vivo, human; conditions: follow-up after DPP-4 inhibitor treatment, mean±SD; for Follow-up eGFR: MDRD equation
In short: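 Fasting early-morning antecubital venous blood was taken from renal allograft recipients receiving a DPP-4 inhibitor. Creatinine was measured by the Jaffe method. eGFR was calculated with the Modification of Diet in Renal Disease study equation. Values are reported as mean±SD and were compared across inhibitor groups by one-way ANOVA with Scheffe post hoc tests.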

[3] = cited from earlier work

CC#CCn1c(N2CCC[C@@H](N)C2)nc2c1c(=O)n(Cc1nc(C)c3ccccc3n1)c(=O)n2C [Linagliptin, linagliptin]
After treatment HbA1c [1]: 6.79±0.63% | Difference of HbA1c (ΔHbA1c) [1]: -1.40±1.34% | Follow-up eGFR [2]: 62.82±18.74 mL/min/1.73 m^2 | Follow-up creatinine [2]: 1.25 ± 0.42 mg/dL | Eliminated in an unchanged form via the feces [3]: 84.7% | Renal excretion, share of elimination [3]: 5.4%

N[C@@H](CC(=O)N1CCn2c(nnc2C(F)(F)F)C1)Cc1cc(F)c(F)cc1F [Sitagliptin, sitagliptin]
After treatment HbA1c [1]: 7.18±1.21% | Difference of HbA1c (ΔHbA1c) [1]: -0.53±0.95% | Difference of HbA1c (ΔHbA1c) ([1]; listed as sitagliptin): –0.53%±0.95% | Follow-up eGFR [2]: 61.03±16.50 mL/min/1.73 m^2 | Follow-up creatinine [2]: 1.22 ± 0.82 mg/dL | Eliminated in an unchanged form in the urine [3]: 79%

N#C[C@@H]1CCCN1C(=O)CNC12CC3CC(CC(O)(C3)C1)C2 [Vildagliptin, vildagliptin]
After treatment HbA1c [1]: 7.08±1.81% | Difference of HbA1c (ΔHbA1c) [1]: -0.38±1.03% | Difference of HbA1c (ΔHbA1c) ([1]; listed as vildagliptin): –0.38%±1.03% | Follow-up eGFR [2]: 58.21±17.76 mL/min/1.73 m^2 | Follow-up creatinine [2]: 1.41 ± 0.95 mg/dL
